These results are taken from ChEMBL document CHEMBL2311419, “Discovery of coumarin-dihydropyridine hybrids as bone anabolic agents” (J Med Chem, 2013).

Active and inactive are the calls of the source. The rule behind the calls is not given here.

Data set [1] concerns Calvarial osteoblast. Description: Induction of osteoblastogenesis in mouse calvarial osteoblasts assessed as increase in expression of COL1 gene at 100 pM by qPCR analysis relative to control. It is filed as functional, cell-based.
Data set [2] has as its system Calvarial osteoblast. Description: Induction of osteoblastogenesis in mouse calvarial osteoblasts assessed as increase in expression of osteocalcin gene at 100 pM to 10 nM by qPCR analysis relative to control. It is filed as functional.
Data set [3] has as its system Calvarial osteoblast. Description: Induction of proliferation of mouse calvarial osteoblasts at 1 pM to 1 uM after 48 hrs. The class given is functional, cell-based.
The subject of data set [4] is Calvarial osteoblast. Description: Induction of osteoblastogenesis in mouse calvarial osteoblasts assessed as increase in expression of ALP gene at 100 pM by qPCR analysis relative to control. It is filed as functional, cell-based. On the technique in general: Real-time PCR tracks product formation cycle by cycle.
In data set [5] the test system is Calvarial osteoblast. Description: Induction of osteoblastogenesis in mouse calvarial osteoblasts assessed as increase in expression of osteocalcin gene at 100 pM by qPCR analysis relative to control. The class given is functional, cell-based.
Data set [6] deals with Calvarial osteoblast. Description: Induction of mineralization in mouse calvarial osteoblasts assessed as increase of mineralized nodules formation measuring concentration required for maximum activity after 21 days by alizarin red-S staining based spectrophotometric analysis. The class given is functional.
The test system of data set [7] is Calvarial osteoblast. Description: Induction of osteoblastogenesis in mouse calvarial osteoblasts assessed as increase in expression of ALP gene at 100 pM to 10 nM by qPCR analysis relative to control. It is filed as functional.
For data set [8], the system named is Calvarial osteoblast. Description: Induction of osteoblastogenesis in mouse calvarial osteoblasts assessed as increase in expression of RUNX2 gene at 100 pM to 10 nM by qPCR analysis relative to control. It is filed as functional.
The nature of data set [9]: Cytotoxicity against mouse calvarial osteoblasts assessed as cell viability at 1 pM to 1 uM after 48 hrs by MTT assay. It is filed as cell-based. As to conditions: calvarial osteoblast. In general terms: Tetrazolium assays rely on reduction of a dye to a coloured formazan, in cell work by metabolically active cells.
The subject of data set [10] is Calvarial osteoblast. Description: Induction of osteoblastogenesis in mouse calvarial osteoblasts assessed as increase in expression of BMP2 gene at 100 pM to 10 nM by qPCR analysis relative to control. It is filed as functional.
Data set [11] is described as follows: Stimulation of alkaline phosphatase activity in mouse calvarial osteoblasts after 48 hrs by spectrophotometric analysis. The essentials:
(§1)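 Calvarial osteoblasts were exposed to compounds over 1 pM to 1 µM. ALP activity was read spectrophotometrically as optical density at 405 nm. Results were expressed as % ALP activity, with EC50 and Emax derived from the concentration series.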

In data set [12] the test system is Calvarial osteoblast. Description: Induction of osteoblastogenesis in mouse calvarial osteoblasts assessed as increase in expression of BMP2 gene at 100 pM by qPCR analysis relative to control. It is filed as functional, cell-based.
Data set [13] has as its system Calvarial osteoblast. Description: Induction of osteoblastogenesis in mouse calvarial osteoblasts assessed as increase in expression of COL1 gene at 100 pM to 10 nM by qPCR analysis relative to control. The class given is functional.
The species named for data set [14] is Mus musculus. Description: Stimulation of alkaline phosphatase activity in mouse calvarial osteoblasts assessed as concentration required for maximum activity after 48 hrs by spectrophotometric analysis. The essentials: as §1
Data set [15] has as its system Calvarial osteoblast. Description: Induction of osteoblastogenesis in mouse calvarial osteoblasts assessed as increase in COL1 expression at 100 pM to 10 nM by Western blotting analysis. It is filed as functional, cell-based. A general note: In western blotting, separated proteins are transferred to a membrane and probed.
The test system of data set [16] is Calvarial osteoblast. Description: Induction of osteoblastogenesis in mouse calvarial osteoblasts assessed as increase in expression of RUNX2 gene at 100 pM by qPCR analysis relative to control. The class given is functional, cell-based.
In data set [17] the test system is Calvarial osteoblast. Description: Induction of osteoblastogenesis in mouse calvarial osteoblasts assessed as increase in BMP2 expression at 100 pM to 10 nM by Western blotting analysis. It is filed as functional, cell-based.
Data set [18] is filed under the species Mus musculus. Description: Stimulation of alkaline phosphatase activity in mouse calvarial osteoblasts at 1 pM to 1 uM after 48 hrs by spectrophotometric analysis relative to nifedipine.
In data set [19] the test system is Calvarial osteoblast. Description: Induction of osteoblastogenesis in mouse calvarial osteoblasts assessed as increase in RUNX2 expression at 100 pM to 10 nM by Western blotting analysis. The class given is functional, cell-based.
The species entered for data set [20] is Mus musculus. Description: Stimulation of alkaline phosphatase activity in mouse calvarial osteoblasts at 1 pM to 1 uM after 48 hrs by spectrophotometric analysis. The essentials: as §1

The term EC50 denotes the concentration at which the effect is half-maximal. A high value points to weaker potency.

Take `CCOC(=O)C1=C(C)NC(C)=C(C(=O)OCC)C1c1cc(C(C)(C)C)c2oc(=O)c(C(=O)OC)cc2c1`: the result in the data set on Calvarial osteoblast [1], in the data set on Calvarial osteoblast [3], with Calvarial osteoblast [4], in the data set on Calvarial osteoblast [5], in the data set on Calvarial osteoblast [12] and with Calvarial osteoblast [15] was Active. The outcome with Calvarial osteoblast [16], in the data set on Calvarial osteoblast [17] and with Calvarial osteoblast [19] was Active. For the same molecule, the “fold change (FC)” value with Calvarial osteoblast [2], with Calvarial osteoblast [7], in the data set with Calvarial osteoblast [8], in the data set on Calvarial osteoblast [10] and in the data set with Calvarial osteoblast [13] was 1.5 each time. Moreover, the “Concentration for maximum mineralization” value in the data set on Calvarial osteoblast [6] was found to be 100 pM. For the same molecule, the Activity entry in data set [9] is “Non-toxic”; in the data set listed under Mus musculus [18], 28%; in the data set listed under Mus musculus [20], 70%. The molecule also gave an EC50 in data set [11] of 1.1 µM. For the same molecule, the Concentration giving maximum ALP activity in the data set listed under Mus musculus [14] is 100 pM.
